The source made the active and inactive calls. The rule behind the calls is not given here.
Assays:
[1] = target: T1, Free fatty acid receptor 1 (Homo sapiens, UniProt O14842); assay: Agonist activity at human GPR40 expressed in CHO-A12 cells assessed as increase in intracellular calcium flux measured for 100 secs by FLIPR assay; assay type: functional, cell-based
[2] = target: T2, Free fatty acid receptor 1 (Mus musculus, UniProt Q76JU9); assay: Agonist activity at mouse GPR40 expressed in CHO-A12 cells assessed as increase in intracellular calcium flux measured for 100 secs by FLIPR assay; assay type: functional, cell-based
T2 sequence (Q76JU9 whole entry): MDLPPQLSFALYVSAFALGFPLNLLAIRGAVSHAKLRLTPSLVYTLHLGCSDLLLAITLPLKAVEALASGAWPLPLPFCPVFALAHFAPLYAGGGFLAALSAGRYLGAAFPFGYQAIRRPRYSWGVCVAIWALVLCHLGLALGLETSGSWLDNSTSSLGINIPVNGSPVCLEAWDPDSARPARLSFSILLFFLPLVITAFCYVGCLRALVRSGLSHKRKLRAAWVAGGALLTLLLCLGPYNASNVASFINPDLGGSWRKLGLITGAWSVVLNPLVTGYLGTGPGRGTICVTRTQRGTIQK

[3] = target: Free fatty acid receptor 1 (Mus musculus) (UniProt Q76JU9); assay: Intrinsic activity at mouse GPR40 expressed in CHO-A12 cells assessed as increase in intracellular calcium flux at 8.3 uM measured for 100 secs by FLIPR assay […]; assay type: functional, cell-based
Chain of Free fatty acid receptor 1 (Mus musculus) (Q76JU9 whole entry, the tested form may be a part): as the sequence (Q76JU9 whole entry) above

[4] = target: T3, Peroxisome proliferator-activated receptor gamma (Homo sapiens, UniProt P37231); assay: Transactivation of human Gal4 fused PPARgamma-LBD expressed in HEK293 cells after 18 hrs by luciferase reporter gene assay; assay type: cell-based
T3 sequence (P37231 whole entry): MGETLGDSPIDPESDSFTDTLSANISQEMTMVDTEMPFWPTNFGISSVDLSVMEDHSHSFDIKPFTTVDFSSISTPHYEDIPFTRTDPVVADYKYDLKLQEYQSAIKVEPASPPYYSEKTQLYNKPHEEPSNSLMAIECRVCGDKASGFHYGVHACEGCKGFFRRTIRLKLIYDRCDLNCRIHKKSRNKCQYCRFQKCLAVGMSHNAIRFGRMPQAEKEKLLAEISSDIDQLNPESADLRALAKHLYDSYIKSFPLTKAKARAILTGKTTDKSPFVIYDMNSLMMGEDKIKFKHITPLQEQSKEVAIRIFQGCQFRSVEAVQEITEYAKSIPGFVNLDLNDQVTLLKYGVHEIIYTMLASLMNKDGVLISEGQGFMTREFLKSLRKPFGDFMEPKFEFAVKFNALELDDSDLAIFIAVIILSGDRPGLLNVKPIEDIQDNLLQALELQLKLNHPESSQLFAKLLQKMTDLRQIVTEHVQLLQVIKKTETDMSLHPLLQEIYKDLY
Summary of the method: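 Gal4 gene reporter transactivation assay for PPARγ; EC50 and Ymax reported.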

PPARgamma = target: T4, PPARgamma (Homo sapiens, UniProt P37231); assay: Transactivation of human Gal4 fused PPARgamma-LBD expressed in HEK293 cells at 4.8 uM after 18 hrs by luciferase reporter gene assay relative to […]; assay type: cell-based; settings: HEK293 cells expressing Gal4-fused human PPARgamma-LBD
T4 sequence (P37231 whole entry): T3 sequence (P37231 whole entry)

[5] = target: Free fatty acid receptor 1 (Mus musculus) (UniProt Q76JU9); assay: Agonist activity at GPR40 in C57BL/6J mouse primary pancreatic islets assessed as increase in glucose-stimulated insulin secretion after 1 hr by ELISA
Summary of the method: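 Primary islets isolated from mice; insulin secretion measured across 0.016-2.0 µM compound to assess glucose-stimulated insulin secretion.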

[6] = target: T2, Free fatty acid receptor 1; assay: Agonist activity at GPR40 in mouse STC1 cells assessed as induction of GLP-1 secretion measured after 1 hr by HTRF assay; assay type: cell-based
[7] = target: T1, Free fatty acid receptor 1; assay: Agonist activity at human GPR40 transfected in HEK293 cells assessed as induction of cAMP accumulation incubated for 30 to 45 mins by HTRF assay; assay type: functional, cell-based
[8] = target: T1, Free fatty acid receptor 1; assay: Intrinsic activity at human GPR40 transfected in HEK293 cells assessed as induction of cAMP accumulation at 16.7 uM incubated for 30 to 45 mins by HTRF assay relative to […]; assay type: functional, cell-based
Mus musculus [9] = assay: Antidiabetic activity in C57BL/6J mouse assessed as change in plasma glucose AUC (0 to 120 mins) at 1 mg/kg, po administered 1 hr prior to glucose challenge by oral glucose tolerance test; assay type: functional
Summary of the method: (§1)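 C57BL/6J mice dosed orally at 0.3 or 1 mg/kg 1 h before an oral glucose bolus. Plasma glucose sampled at -60, -20, 0, 20, 40, 60 and 120 min; glucose AUC0-120 expressed relative to vehicle.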

Mus musculus [10] = assay: Decrease in blood glucose level in C57BL/6J mouse at 0.3 mg/kg, po administered 1 hr prior to glucose challenge measured up to 120 mins by oral glucose tolerance test; assay type: functional, organism-based; summary of the method: as §1
[11] = Terminal half life in CD-1 mouse at 0.2 mg/kg, iv by LC-MS/MS analysis; assay type: ADME, organism-based; settings: in vivo, read-out: beta t1/2 (converted)
[12] = Volume of distribution at steady state in CD-1 mouse at 0.2 mg/kg, iv by LC-MS/MS analysis; assay type: ADME, organism-based; settings: in vivo, read-out: Vdss
[13] = Clearance in CD-1 mouse at 0.2 mg/kg, iv by LC-MS/MS analysis; assay type: ADME, organism-based; settings: in vivo
[14] = Oral bioavailability in C57BL6 mouse at 0.5 mg/kg; assay type: ADME, organism-based; settings: in vivo
[15] = Fraction unbound in mouse plasma; assay type: ADME, cell-free
[16] = Fraction unbound in human plasma; assay type: ADME, cell-free
[17] = Half life in human liver microsomes; assay type: ADME, microsome
[18] = Half life in mouse liver microsomes; assay type: ADME, microsome
[19] = Half life in cynomolgus monkey liver microsomes; assay type: ADME, Macaca fascicularis, microsome
Rattus norvegicus [20] = assay: Toxicity in rat assessed as effect on mean arterial blood pressure at 80 mg/kg administered as single dose; assay type: organism-based; settings: in vivo
Summary of the method: (§2)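 Male rats fitted with telemetry received a single 80 mg/kg dose. Heart rate and blood pressure recorded by telemetry; locomotor activity monitored.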

Rattus norvegicus [21] = assay: Toxicity in rat assessed as effect on heart rate at 80 mg/kg administered as single dose; assay type: organism-based; settings: in vivo; summary of the method: as §2
Rattus norvegicus [22] = assay: Toxicity in rat assessed as induction of hyperactivity at 80 mg/kg administered as single dose; assay type: organism-based; settings: in vivo; summary of the method: as §2
[23] = target: T5, Peroxisome proliferator-activated receptor gamma (Mus musculus, UniProt P37238); assay: Agonist activity at PPARgamma in mouse 3T3L1 cells assessed as increase in insulin induced adipocyte differentiation by measuring free glycerol levels at 3 uM; assay type: cell-based
T5 sequence (P37238 whole entry): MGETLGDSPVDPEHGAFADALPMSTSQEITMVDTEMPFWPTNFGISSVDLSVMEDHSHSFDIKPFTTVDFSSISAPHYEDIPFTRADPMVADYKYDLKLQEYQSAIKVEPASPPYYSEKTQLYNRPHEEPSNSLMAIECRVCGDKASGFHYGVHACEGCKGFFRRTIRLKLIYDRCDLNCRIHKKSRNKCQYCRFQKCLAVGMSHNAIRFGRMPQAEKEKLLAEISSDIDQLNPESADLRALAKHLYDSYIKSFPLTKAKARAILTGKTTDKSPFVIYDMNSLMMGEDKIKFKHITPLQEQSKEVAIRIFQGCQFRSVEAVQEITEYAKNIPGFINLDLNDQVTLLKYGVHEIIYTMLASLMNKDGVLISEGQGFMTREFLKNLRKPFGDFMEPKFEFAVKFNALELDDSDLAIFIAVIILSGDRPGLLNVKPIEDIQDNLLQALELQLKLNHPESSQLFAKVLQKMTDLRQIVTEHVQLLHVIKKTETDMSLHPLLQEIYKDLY
Summary of the method: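 3T3L1 cells incubated with compound at 3 µM; free glycerol levels measured as a marker of PPARγ-mediated adipocyte differentiation.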

Cytochrome P450 3A4 = Cytochrome P450 3A4 (Homo sapiens, UniProt P08684); assay: Inhibition of CYP3A4 (unknown origin); assay type: ADME
Chain of Cytochrome P450 3A4 (P08684 whole entry): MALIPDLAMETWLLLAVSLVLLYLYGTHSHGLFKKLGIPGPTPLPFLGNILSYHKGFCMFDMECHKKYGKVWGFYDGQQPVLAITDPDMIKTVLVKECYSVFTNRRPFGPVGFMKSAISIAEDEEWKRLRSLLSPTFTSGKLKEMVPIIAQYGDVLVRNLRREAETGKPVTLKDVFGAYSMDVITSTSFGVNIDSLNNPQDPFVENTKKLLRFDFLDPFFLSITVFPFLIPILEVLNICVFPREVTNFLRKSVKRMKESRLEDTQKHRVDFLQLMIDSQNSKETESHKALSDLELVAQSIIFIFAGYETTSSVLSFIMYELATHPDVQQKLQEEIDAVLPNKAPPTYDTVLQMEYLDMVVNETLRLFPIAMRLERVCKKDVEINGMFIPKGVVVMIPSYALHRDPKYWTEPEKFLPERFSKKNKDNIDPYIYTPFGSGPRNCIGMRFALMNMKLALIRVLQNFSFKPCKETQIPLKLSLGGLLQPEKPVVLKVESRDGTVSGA

[24] = target: T1, Free fatty acid receptor 1; assay: Potentiation of DHA-induced agonist activity at human GPR40 inducibly expressed in HEK293 cells assessed as increase in intracellular calcium flux at 3 nM measured for 100 secs by FLIPR assay; assay type: functional, cell-based
Summary of the method: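 Ca2+ FLIPR concentration-response to DHA in inducible hGPR40 cells, alone or with fixed added test compound (3 nM or 10 nM); curve shift assessed.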

[25] = target: T3, Peroxisome proliferator-activated receptor gamma; assay: Binding affinity to PPARgamma (unknown origin); assay type: ADME

T1 sequence (O14842 whole entry): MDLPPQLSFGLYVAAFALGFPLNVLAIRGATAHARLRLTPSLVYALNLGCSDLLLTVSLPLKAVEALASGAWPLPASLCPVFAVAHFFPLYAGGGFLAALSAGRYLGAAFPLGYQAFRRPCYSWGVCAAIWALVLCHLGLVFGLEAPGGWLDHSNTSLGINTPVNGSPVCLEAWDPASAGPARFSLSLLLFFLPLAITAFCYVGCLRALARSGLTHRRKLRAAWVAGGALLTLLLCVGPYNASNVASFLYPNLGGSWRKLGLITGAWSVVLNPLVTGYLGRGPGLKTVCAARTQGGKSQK

EC50 [1]: 110 nM | EC50 [2]: 54 nM | Intrinsic activity [3]: 210% | EC50 [4]: 4.4 µM | Activity [5]: Dose-dependent effect | EC50 [6]: 330 nM | EC50 [7]: 210 nM | Intrinsic activity [8]: 140% | half-life [11]: 420 min | Vd [12]: 0.1 L/kg | clearance [13]: 0.2 mL/min/kg | bioavailability [14]: 83% | fraction unbound [15]: 0.011 | fraction unbound [16]: 0.001 | half-life [17]: > 120 min | half-life [18]: > 120 min | half-life [19]: > 120 min | IC50 (Cytochrome P450 3A4): 1700 nM | Activity [24]: Active
SMILES: COc1ccc(F)c(-c2ccc(Cc3ccc(N4C[C@H](C(F)(F)F)C[C@@H]4CC(=O)O)cc3)c(C)c2)c1
Emax at 18 h, 4.8 µM (PPARgamma): 40% | Activity (Mus musculus [9]): 39% | Activity (Mus musculus [10]): inactive | Activity (Rattus norvegicus [20]): Non-Toxic | Activity (Rattus norvegicus [21]): Non-Toxic | Activity (Rattus norvegicus [22]): Toxic | Activity [23]: Active | Activity [25]: 1.6 µM

— ChEMBL document CHEMBL4052594, “Discovery of Pyrrolidine-Containing GPR40 Agonists: Stereochemistry Effects a Change in Binding Mode” (J Med Chem, 2017)
